Assays:
[1] = target: T1, Ephrin type-B receptor 3 (Homo sapiens) (UniProt P54753); test: Inhibition of EphB3 at 0.1 uM; values are per cent of control
T1 sequence (whole entry): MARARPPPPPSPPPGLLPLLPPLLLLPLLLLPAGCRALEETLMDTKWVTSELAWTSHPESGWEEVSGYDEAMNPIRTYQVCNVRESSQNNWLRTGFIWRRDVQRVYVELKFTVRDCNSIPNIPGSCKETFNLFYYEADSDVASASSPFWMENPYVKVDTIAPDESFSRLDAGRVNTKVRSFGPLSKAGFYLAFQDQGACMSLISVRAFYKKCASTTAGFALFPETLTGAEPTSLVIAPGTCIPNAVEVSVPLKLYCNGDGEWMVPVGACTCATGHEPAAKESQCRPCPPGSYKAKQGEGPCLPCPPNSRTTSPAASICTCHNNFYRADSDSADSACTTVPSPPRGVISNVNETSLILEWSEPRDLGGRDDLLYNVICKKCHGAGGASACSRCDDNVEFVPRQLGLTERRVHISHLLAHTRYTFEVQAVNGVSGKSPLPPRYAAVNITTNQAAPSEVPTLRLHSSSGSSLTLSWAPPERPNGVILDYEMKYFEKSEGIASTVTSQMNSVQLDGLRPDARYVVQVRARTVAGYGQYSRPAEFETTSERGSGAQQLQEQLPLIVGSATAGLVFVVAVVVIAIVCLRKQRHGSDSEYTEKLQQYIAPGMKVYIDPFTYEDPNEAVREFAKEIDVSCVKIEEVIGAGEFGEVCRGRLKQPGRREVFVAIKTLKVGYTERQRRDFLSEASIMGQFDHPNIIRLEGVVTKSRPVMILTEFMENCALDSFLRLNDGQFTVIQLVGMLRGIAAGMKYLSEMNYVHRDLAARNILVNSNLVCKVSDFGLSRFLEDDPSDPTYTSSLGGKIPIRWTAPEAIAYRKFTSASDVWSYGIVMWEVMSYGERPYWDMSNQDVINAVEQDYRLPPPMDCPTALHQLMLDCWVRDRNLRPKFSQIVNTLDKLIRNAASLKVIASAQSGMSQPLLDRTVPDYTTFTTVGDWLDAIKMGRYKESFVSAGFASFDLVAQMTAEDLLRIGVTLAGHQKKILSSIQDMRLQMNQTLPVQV

Mus musculus = test: Antiinflammatory activity in BALB/c mouse assessed as inhibition of monoclonal anti-CD3-induced IL-2 production at 10 mg/kg, po administered 1 hr before monoclonal anti-CD3 challenge measured after 2 hrs by ELISA relative to control; format: functional
Outline: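 Female BALB/c mice (~20 g) dosed orally at 10 mg/kg, 1 h before iv anti-CD3 monoclonal antibody (clone 145-2C11, 10 µg/kg). Vehicle (saline) plus antibody group served as positive control. Plasma IL-2 determined from heart-puncture blood 2 h after stimulation, under anaesthesia. Inhibition expressed relative to vehicle; n = 8 mice/group.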

Row | residual activity [1] | Compound | inhibition in vivo at 10 mg/kg (Mus musculus)
1 | 127% | Cc1ccc2cc(-c3n[nH]c4ccc(NC5CCN(Cc6ccccc6)CC5)cc34)[nH]c2c1 | 
2 |  | Cc1ccc2cc(-c3n[nH]c4ccc(NC5CCNC5)cc34)[nH]c2c1 (configuration not stated) | > 80%
